# In BindingDB's records for doi:10.1021/jm010816q (Eth Zurich, 2001):
# Residues, ends and D or L forms follow the SMILES beside them.
# Key:
# [1] = molecular target: Somatostatin receptor type 2 (Homo sapiens, UniProt P30874); assay: Binding assay at human somatostatin receptor 2 (hsst2) expressed in CCL-39 cells using LTT-CST-14-(Tyr10) as radioligand.
# Procedure, shortened: (§1)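 Chinese hamster lung fibroblast CCL39 cells stably expressing each hsst receptor; crude membrane homogenates in 10 mM HEPES pH 7.5, 0.5% BSA, 5 mM MgCl2, 5 mg/mL bacitracin. Vacuum filtration, bound radioactivity counted. Triplicate curves fitted by nonlinear regression; pKD reported.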
# [2] = molecular target: Somatostatin receptor type 3 (Homo sapiens, UniProt P32745); assay: Binding assay at human somatostatin receptor 3 (hsst3) expressed in CCL-39 cells using LTT-CST-14-(Tyr10) as radioligand.; procedure, shortened: as §1
# Somatostatin receptor type 3, sequence (P32745 whole entry): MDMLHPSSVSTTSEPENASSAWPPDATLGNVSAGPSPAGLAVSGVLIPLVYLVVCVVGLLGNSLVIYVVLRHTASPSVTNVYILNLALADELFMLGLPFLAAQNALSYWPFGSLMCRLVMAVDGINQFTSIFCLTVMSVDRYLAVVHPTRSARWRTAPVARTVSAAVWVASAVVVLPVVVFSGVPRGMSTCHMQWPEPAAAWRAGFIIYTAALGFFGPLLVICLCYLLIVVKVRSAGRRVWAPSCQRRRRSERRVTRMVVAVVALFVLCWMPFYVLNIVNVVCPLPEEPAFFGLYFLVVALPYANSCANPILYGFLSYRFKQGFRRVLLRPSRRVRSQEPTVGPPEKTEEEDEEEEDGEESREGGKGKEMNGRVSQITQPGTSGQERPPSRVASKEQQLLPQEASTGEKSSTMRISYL
# [3] = molecular target: Somatostatin receptor type 1 (Homo sapiens, UniProt P30872); assay: Binding assay at human somatostatin receptor 1 (hsst1) expressed in CCL-39 cells using LTT-CST-14-(Tyr10) as radioligand.; procedure, shortened: as §1
# Somatostatin receptor type 1, sequence (P30872 whole entry): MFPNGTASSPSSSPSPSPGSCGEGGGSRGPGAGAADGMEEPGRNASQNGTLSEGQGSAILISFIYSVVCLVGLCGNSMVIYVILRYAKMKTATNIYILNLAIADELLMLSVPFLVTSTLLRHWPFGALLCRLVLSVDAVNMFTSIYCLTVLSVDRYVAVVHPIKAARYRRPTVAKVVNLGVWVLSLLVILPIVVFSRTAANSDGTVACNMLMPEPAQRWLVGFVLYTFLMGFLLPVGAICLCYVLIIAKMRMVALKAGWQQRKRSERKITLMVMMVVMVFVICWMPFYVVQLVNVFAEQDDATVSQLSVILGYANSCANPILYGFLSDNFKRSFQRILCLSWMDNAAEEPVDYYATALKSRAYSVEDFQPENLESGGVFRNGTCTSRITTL
# [4] = molecular target: Somatostatin receptor type 5 (Homo sapiens, UniProt P35346); assay: Binding assay at human somatostatin receptor 5 (hsst5) expressed in CCL-39 cells using LTT-CST-14-(Tyr10) as radioligand.; procedure, shortened: as §1
# Somatostatin receptor type 5, sequence (P35346 whole entry): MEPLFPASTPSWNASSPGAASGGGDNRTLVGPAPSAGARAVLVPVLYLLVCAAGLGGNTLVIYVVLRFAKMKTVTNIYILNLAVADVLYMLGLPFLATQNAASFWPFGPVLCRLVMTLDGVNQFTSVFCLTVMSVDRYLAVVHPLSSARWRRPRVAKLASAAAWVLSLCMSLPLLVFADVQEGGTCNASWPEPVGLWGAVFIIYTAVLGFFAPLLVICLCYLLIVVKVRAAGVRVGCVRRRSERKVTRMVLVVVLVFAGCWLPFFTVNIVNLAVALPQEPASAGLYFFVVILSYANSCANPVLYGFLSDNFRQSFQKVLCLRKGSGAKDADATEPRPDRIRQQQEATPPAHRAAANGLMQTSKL
# [5] = molecular target: Somatostatin receptor type 4 (Homo sapiens, UniProt P31391); assay: Binding assay at human somatostatin receptor 4 (hsst4) expressed in CCL-39 cells using LTT-CST-14-(Tyr10) as radioligand.; procedure, shortened: as §1
# Somatostatin receptor type 4, sequence (P31391 whole entry): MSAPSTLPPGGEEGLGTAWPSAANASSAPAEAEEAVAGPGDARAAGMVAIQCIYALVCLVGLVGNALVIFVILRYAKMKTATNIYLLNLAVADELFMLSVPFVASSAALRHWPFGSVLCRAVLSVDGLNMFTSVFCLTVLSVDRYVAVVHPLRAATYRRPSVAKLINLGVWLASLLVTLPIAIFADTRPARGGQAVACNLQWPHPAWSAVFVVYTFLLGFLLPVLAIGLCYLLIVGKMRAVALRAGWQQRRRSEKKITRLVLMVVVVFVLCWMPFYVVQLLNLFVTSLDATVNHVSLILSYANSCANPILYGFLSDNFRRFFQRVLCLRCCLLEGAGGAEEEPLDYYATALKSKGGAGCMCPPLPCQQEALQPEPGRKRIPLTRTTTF
# Somatostatin receptor type 2, sequence (P30874 whole entry): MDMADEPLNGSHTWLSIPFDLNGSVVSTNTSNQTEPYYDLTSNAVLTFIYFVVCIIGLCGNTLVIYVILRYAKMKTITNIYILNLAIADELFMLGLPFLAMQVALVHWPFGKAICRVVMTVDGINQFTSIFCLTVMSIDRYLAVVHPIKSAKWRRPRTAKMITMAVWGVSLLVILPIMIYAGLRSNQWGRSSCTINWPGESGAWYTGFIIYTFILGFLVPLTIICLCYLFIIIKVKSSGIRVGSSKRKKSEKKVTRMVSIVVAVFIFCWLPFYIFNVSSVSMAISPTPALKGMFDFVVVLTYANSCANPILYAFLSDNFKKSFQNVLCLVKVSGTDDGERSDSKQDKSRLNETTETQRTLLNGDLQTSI
Kd [1],Kd [2],Kd [3],Kd [4],Kd [5],Compound
> 10 µM,> 10 µM,13.2 µM,> 10 µM,0.083 µM,CC(=O)N[C@H](CC(=O)NC[C@H](CCCCN)C(=O)N[C@H](CC(=O)N[C@H](CC(N)=O)Cc1ccccc1)Cc1c[nH]c2ccccc12)[C@@H](C)O
> 100 µM,> 10 µM,> 100 µM,> 100 µM,> 100 µM,CC(=O)N[C@H](CC(=O)N[C@@H](CCCCN)CC(=O)N[C@H](CC(=O)N[C@H](CC(N)=O)Cc1ccccc1)Cc1c[nH]c2ccccc12)[C@@H](C)O
> 100 µM,> 10 µM,> 100 µM,> 100 µM,> 10 µM,CC(=O)N[C@H](C(=O)N[C@@H](CCCCN)C(=O)N[C@@H](Cc1c[nH]c2ccccc12)C(=O)N[C@@H](Cc1ccccc1)C(N)=O)[C@@H](C)O (Ac-TKWF-NH2)
